From ChEMBL document CHEMBL4706601, “The endocannabinoid system dual-target ligand N-cycloheptyl-1,2-dihydro-5-bromo-1-(4-fluorobenzyl)-6-methyl-2-oxo-pyridine-3-carboxamide improves disease severity in a mouse model of multiple sclerosis” (Eur J Med Chem, 2020) come the findings set out here.

pEC50: −log10 of the molar value. Activity calls are given as the source filed them. The rule behind the calls is not given here.

Test [1] deals with T1, Cannabinoid receptor 2 (Homo sapiens, UniProt P34972). Briefly: Antagonist activity at human CB2R expressed in CHO cell membranes preincubated for 30 mins followed by GTPgammaS addition and measured after 90 mins by [35S]GTPgammaS assay. The test is classed as functional, Membrane. An outline of the steps: (§1)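 In-house CHO membranes expressing hCB1 or hCB2 (10 µg) in 50 mM Tris-HCl, 3 mM MgCl2, 0.2 mM EDTA, 100 mM NaCl, 0.5% fatty-acid-free BSA, pH 7.4, with 10 μM GDP and 0.1 nM [35S]GTPγS. Incubated 90 min at 30 °C; antagonist pre-incubated 30 min. Nonspecific binding with 10 μM GTPγS; bound label by filtration and counting; ≥3 experiments in triplicate.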
T1 sequence (P34972 whole entry): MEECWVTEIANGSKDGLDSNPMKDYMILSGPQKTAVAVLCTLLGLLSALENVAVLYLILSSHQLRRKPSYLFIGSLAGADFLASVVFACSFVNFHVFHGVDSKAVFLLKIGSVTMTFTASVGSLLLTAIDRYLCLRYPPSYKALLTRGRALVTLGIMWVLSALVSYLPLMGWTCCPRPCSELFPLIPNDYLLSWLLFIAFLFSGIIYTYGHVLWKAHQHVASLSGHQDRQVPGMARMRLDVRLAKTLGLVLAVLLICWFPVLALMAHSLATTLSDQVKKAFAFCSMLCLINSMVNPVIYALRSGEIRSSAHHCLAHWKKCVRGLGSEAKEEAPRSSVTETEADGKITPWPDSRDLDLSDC

Test [2] concerns the target T1, Cannabinoid receptor 2. Briefly: Competitive antagonist activity at human CB2R expressed in CHO cell membranes assessed as N-cycloheptyl-1,2-dihydro-5-bromo-1-(4-fluoro benzyl)-6-methyl-2-oxo-pyridine-3-carboxamide Emax at 300 nM preincubated with compound for 30 mins followed by GTPgammaS addition and measured after 90 mins by [35S]GTPgammaS assay (reference value: 210%). The test is classed as functional. The note with it: Membrane, filed as antagonist, time 120.0 min. An outline of the steps:
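hCB2 CHO membranes in GTPγS buffer (10 μM GDP, 0.1 nM [35S]GTPγS, pH 7.4) pre-incubated 30 min with antagonist at 300 nM or 1 µM, then agonist or inverse agonist concentration series, 90 min at 30 °C. EC50 and Emax reported with 95% CI; Schild analysis; controls CP55,940 100 nM and AM630 1 μM; ≥3 experiments in triplicate.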

The target in test [3] is T1, Cannabinoid receptor 2. Briefly: Non-competitive antagonist activity at human CB2R expressed in CHO cell membranes assessed as N-cycloheptyl-1,2-dihydro-1-(4-fluorobenzyl)-6-methyl-2-oxo-5-phenyl-pyridine-3-carboxamide Emax at 300 nM preincubated with compound for 30 mins followed by GTPgammaS addition and measured after 90 mins by [35S]GTPgammaS assay (reference value: -49.9%). It is filed as functional. The following applies: Membrane, filed as antagonist, time 120.0 min. An outline of the steps: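 hCB2 membranes from stably transfected CHO cells (10 µg) pre-incubated 30 min with antagonist, then an inverse-agonist concentration series added. Buffer: 50 mM Tris-HCl, 3 mM MgCl2, 0.2 mM EDTA, 100 mM NaCl, 0.5% fatty-acid-free BSA, pH 7.4, with 10 µM GDP and 0.1 nM [35S]GTPγS. Incubated 90 min at 30 °C, then filtered. Non-specific binding measured with 10 µM GTPγS. Emax given with 95% CI; at least 3 experiments, each in triplicate.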

For test [4], the target named is T1, Cannabinoid receptor 2. The test is described as follows: Competitive antagonist activity at human CB2R expressed in CHO cell membranes assessed as rightward shift of N-cycloheptyl-1,2-dihydro-5-bromo-1-(4-fluoro benzyl)-6-methyl-2-oxo-pyridine-3-carboxamide-induced GTPgammaS binding by measuring fold change in N-cycloheptyl-1,2-dihydro-5-bromo-1-(4-fluoro benzyl)-6-methyl-2-oxo-pyridine-3-carboxamide EC50 at 100 nM preincubated with compound for 30 mins followed by GTPgammaS addition and measured after 90 mins by [35S]GTPgammaS assay. The test is classed as functional. The following applies: Membrane, time 120.0 min.

The next test has as its target Cannabinoid receptor 1 (Homo sapiens, UniProt P21554). Briefly: Agonist activity at human CB1R expressed in CHO cell membranes after 90 mins by [35S]GTPgammaS assay. It is filed as functional, Membrane. The essentials:
as §1

Test [5] addresses Cannabinoid receptor 2 (Mus musculus) (UniProt P47936). Briefly: Agonist activity at CB2R in LPS induced mouse BV2 cells assessed as increase in IL-10 secretion at 10 uM preincubated for 30 mins followed by LPS stimulation for 4 hrs by ELISA. It is filed as cell-based. The following applies: BV-2, filed as agonist, time 270.0 min. An outline of the steps:
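BV-2 murine microglia grown in high-glucose DMEM with 10% FBS. Treatments in FBS-free medium: test agonist 10 μM for 30 min, then LPS 5 μg/ml for 4 h; SR144528 10 μM given 15 min before agonist. DMSO ≤0.1% final. Medium spun 10 min at 1000×g; IL-1β, IL-6, IL-10 quantified by ELISA; three independent experiments in duplicate.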

Test [6] deals with Cannabinoid receptor 1 (Rattus norvegicus) (UniProt P20272). The test is described as follows: Agonist activity at CB1R in Sprague-Dawley rat hippocampal synaptosomes assessed as inhibition of 4-AP evoked glutamate release at 10 uM preincubated for 8 mins followed by 4-AP addition by HPLC analysis. The test is classed as subcellular. The following applies: Hippocampus, filed as agonist. An outline of the steps: (§2)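 Rat (male Sprague Dawley, 200-250 g) hippocampal synaptosomes from Percoll gradient, superfused at 37 °C (0.5 ml/min); 4-AP 600 μM for 2 min. Compounds and antagonists (SR141716A, SR144528, 1 μM) added 8 min before 4-AP and kept during it; basal effects tested by 2-min exposure alone. Endogenous glutamate by HPLC as pmol/mg protein; overflow = stimulated minus basal in control chambers; n = 3–9, triplicate.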
Cannabinoid receptor 1 (Rattus norvegicus), sequence (P20272 whole entry, the tested form may be a part): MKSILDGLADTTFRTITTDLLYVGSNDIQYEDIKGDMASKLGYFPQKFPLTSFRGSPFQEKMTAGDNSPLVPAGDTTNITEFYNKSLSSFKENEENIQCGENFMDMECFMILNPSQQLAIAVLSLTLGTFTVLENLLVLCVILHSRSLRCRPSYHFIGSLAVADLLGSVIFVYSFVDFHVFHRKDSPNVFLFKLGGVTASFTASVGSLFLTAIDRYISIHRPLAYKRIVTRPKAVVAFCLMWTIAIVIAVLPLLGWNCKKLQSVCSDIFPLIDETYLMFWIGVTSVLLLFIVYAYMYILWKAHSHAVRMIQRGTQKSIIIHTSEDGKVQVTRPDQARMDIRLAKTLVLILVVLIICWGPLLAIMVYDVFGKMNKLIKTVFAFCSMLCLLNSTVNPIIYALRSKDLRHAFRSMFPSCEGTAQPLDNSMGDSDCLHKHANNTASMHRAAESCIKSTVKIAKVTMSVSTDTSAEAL

Test [7] has the same target. The test is described as follows: Agonist activity at CB1R in Sprague-Dawley rat hippocampal synaptosomes assessed as inhibition of 4-AP evoked glutamate release at 10 uM preincubated for 8 mins followed by 4-AP addition in presence of 1 to 3 uM CB1R antagonist, SR141716A by HPLC analysis. It is filed as subcellular. The following applies: Hippocampus. An outline of the steps:
as §2

The target is the same in test [8]. The test is described as follows: Agonist activity at CB1R in Sprague-Dawley rat hippocampal synaptosomes assessed as inhibition of 4-AP evoked glutamate release at 10 uM preincubated for 8 mins followed by 4-AP addition in presence of 1 uM CB2R antagonist, SR144528 by HPLC analysis. The note with it: Hippocampus, filed as agonist. The test is classed as subcellular. The essentials: as §2

In test [9] the test system is Mus musculus. The test is described as follows: Antinociceptive activity in orally dosed CD-1 albino mouse model of oxaliplatin-induced neuropathic pain assessed as decrease in pain-related behaviour treated on day 15 post oxaliplatin treatment and measured after 15 to 75 mins post dose by cold plate test. The test is classed as functional, organism-based. The note with it: dose 5-50 mg/kg, time 15-75 min. An outline of the steps: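 Male CD-1 mice (22-25 g) given oxaliplatin 2.4 mg/kg i.p. in 5% glucose on days 1-2, 5-9, 12-14; tested day 15. Compound in 1% carboxymethylcellulose orally at 5, 10, 20, 50 mg/kg. Cold plate licking latency at 15, 30, 45, 60, 75 min post dose. Selective CB1R and CB2R antagonists co-tested. 16 mice per treatment across 2 sessions; one-way ANOVA with Bonferroni.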

Test [10] relates to Mus musculus. The test is described as follows: Antiinflammatory activity in MOG (35 to 55 residues)/pertussis toxin-induced experimental autoimmune encephalomyelitis C57BL/6J mouse model assessed as improvement in early stage disease severity at 10 mg/kg, ip dosed once daily for 20 days starting from day 10 to 16 post immunization and measured at day 2 to 4 post treatment. It is filed as functional, organism-based. The note with it: time 2-4 day. The essentials:
(§3)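 Active EAE in mice: 200 µg MOG35-55 in CFA (4 mg/ml M. tuberculosis) s.c. at hips and tail root, plus pertussis toxin 300 ng i.p. after immunization and 48 h later. Daily i.p. dosing (DMSO vehicle) for 20 days from each mouse's onset (day 10–16); onset = day 1. Daily clinical score; multiple t-tests with Holm-Sidak.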

In test [11] the test system is Mus musculus. The test is described as follows: Antiinflammatory activity in MOG (35 to 55 residues)/pertussis toxin-induced experimental autoimmune encephalomyelitis C57BL/6J mouse model assessed as reduction in clinical scores at 10 mg/kg, ip dosed once daily for 20 days starting from day 10 to 16 post immunization and measured from 2 to 4 days post treatment. It is filed as functional. The following applies: time 2-4 day. An outline of the steps:
as §3

Cannabinoid receptor 1, sequence (P21554 whole entry): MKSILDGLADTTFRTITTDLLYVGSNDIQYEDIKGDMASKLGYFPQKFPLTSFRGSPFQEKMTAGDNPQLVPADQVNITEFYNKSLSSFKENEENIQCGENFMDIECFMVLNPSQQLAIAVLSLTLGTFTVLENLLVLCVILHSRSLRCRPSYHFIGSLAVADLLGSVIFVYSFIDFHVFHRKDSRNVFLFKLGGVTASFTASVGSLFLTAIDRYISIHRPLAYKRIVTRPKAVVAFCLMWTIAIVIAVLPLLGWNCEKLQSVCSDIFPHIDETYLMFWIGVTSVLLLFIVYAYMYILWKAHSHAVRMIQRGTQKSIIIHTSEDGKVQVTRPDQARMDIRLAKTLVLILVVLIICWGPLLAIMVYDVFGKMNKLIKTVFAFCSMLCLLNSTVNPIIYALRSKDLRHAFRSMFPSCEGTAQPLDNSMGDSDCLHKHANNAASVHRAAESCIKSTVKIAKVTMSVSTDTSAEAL
Cannabinoid receptor 2 (Mus musculus), sequence (P47936 whole entry): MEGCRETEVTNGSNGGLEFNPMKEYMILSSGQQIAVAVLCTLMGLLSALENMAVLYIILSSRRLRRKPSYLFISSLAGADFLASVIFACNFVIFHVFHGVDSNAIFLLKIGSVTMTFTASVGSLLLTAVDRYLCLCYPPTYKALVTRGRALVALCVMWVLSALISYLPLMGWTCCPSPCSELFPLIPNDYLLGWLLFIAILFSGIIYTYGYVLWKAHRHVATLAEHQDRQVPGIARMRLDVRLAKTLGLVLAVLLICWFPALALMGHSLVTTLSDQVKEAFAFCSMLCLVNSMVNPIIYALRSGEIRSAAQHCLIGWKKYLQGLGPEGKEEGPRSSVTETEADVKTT

In turn, `COc1ccc(-c2cc(C(=O)NC3CCCCCC3)c(=O)n(Cc3ccc(F)cc3)c2C)cc1` had a pEC50 on Cannabinoid receptor 2 [1] of 6.77. The Emax on Cannabinoid receptor 2 [2] is 209%; on Cannabinoid receptor 2 [3] it was -28.6%. Further, at Cannabinoid receptor 2 [4], the fold change (FC) amounted to 8.

On Cannabinoid receptor 1, `Cc1c(Br)cc(C(=O)NC2CCCCCC2)c(=O)n1Cc1ccc(F)cc1` gave a negative-log EC50 (pEC50) of 7.25. Moreover, the Activity in test [5] was 484%; in the test on Mus musculus [9] it was “Dose-dependent effect”. In addition, the outcome (in test [6]; in test [8]; with Mus musculus [10]) was Active. In addition, in test [7], the result was inactive. In the test with Mus musculus [11], the inhibition in vivo at 10 mg/kg was found to be 30%.
